Source: ChEMBL document CHEMBL4043093, “2-Oxo-3, 4-dihydropyrimido[4, 5-d]pyrimidinyl derivatives as new irreversible pan fibroblast growth factor receptor (FGFR) inhibitors” (Eur J Med Chem, 2017)

Assays:
[1] = biological target: Cyclin-dependent kinase 3 (Homo sapiens) (UniProt Q00526); assay: Inhibition of wild-type human full length CDK3 (M1 to H305 residues) expressed in Escherichia coli BL21 assessed as residual activity at 1000 nM after 30 mins by Kinomescan method relative to control
How it was run: (§1)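 Single-point screen at a fixed 1 µM, run within a 456-kinase DiscoveRx KINOMEscan panel. Each kinase's read-out is Percent Control, i.e. signal relative to a control without compound. Hits were scored by a Percent Control < 35 cut-off, and an S(35) selectivity score was calculated across the non-mutant kinases.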

[2] = biological target: STE20/SPS1-related proline-alanine-rich protein kinase (Homo sapiens) (UniProt Q9UEW8); assay: Inhibition of wild-type human partial length STK39 (P43 to I357 residues) expressed in HEK293 cells assessed as residual activity at 1000 nM after 30 mins by Kinomescan method relative to control; type: cell-based
[3] = biological target: Interleukin-1 receptor-associated kinase 1 (Homo sapiens) (UniProt P51617); assay: Inhibition of wild-type human partial length IRAK1 (R194 to S712 residues) expressed in HEK293 cells assessed as residual activity at 1000 nM after 30 mins by Kinomescan method relative to control; type: cell-based
[4] = biological target: Dual specificity mitogen-activated protein kinase kinase 1 (Homo sapiens) (UniProt Q02750); assay: Inhibition of wild-type human full length MEK1 (M1 to V393 residues) expressed in HEK293 cells assessed as residual activity at 1000 nM after 30 mins by Kinomescan method relative to control; type: cell-based
How it was run: (§2)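 Single-concentration screen at 1 µM across a 456-kinase KINOMEscan panel. The read-out is Percent Control for each kinase.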

[5] = biological target: cAMP-dependent protein kinase catalytic subunit alpha (Homo sapiens) (UniProt P17612); assay: Inhibition of wild-type human partial length PKAC-alpha (G10 to F351 residues) expressed in Escherichia coli BL21 assessed as residual activity at 1000 nM after 30 mins by Kinomescan method relative to control
[6] = biological target: NUAK family SNF1-like kinase 2 (Homo sapiens) (UniProt Q9H093); assay: Inhibition of wild-type human partial length SNARK (P22 to A333 residues) expressed in HEK293 cells assessed as residual activity at 1000 nM after 30 mins by Kinomescan method relative to control; type: cell-based
[7] = biological target: Serine/threonine-protein kinase pim-1 (Homo sapiens) (UniProt P11309); assay: Inhibition of wild-type human partial length PIM1 (A15 to K313 residues) expressed in Escherichia coli BL21 assessed as residual activity at 1000 nM after 30 mins by Kinomescan method relative to control
[8] = tested on: Mast/stem cell growth factor receptor Kit (Homo sapiens), P10721 [D816H]; assay: Inhibition of human partial length KIT D816H mutant (I571 to D952 residues) expressed in HEK293 cells assessed as residual activity at 1000 nM after 30 mins by Kinomescan method relative to control; type: cell-based
How it was run: (§3)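 KINOMEscan binding panel of 456 kinases, with the test compound at a single concentration of 1 µM. Read-out is Percent Control.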

[9] = biological target: Serine/threonine-protein kinase MARK2 (Homo sapiens) (UniProt Q7KZI7); assay: Inhibition of wild-type human partial length MARK2 (M1 to R450 residues) expressed in Escherichia coli BL21 assessed as residual activity at 1000 nM after 30 mins by Kinomescan method relative to control
[10] = biological target: Ribosomal protein S6 kinase alpha-5 (Homo sapiens) (UniProt O75582); assay: Inhibition of wild-type human partial length N-terminal RPS6KA5 kinase domain 1 expressed in Escherichia coli BL21 assessed as residual activity at 1000 nM after 30 mins by Kinomescan method relative to control
[11] = biological target: Mitotic checkpoint serine/threonine-protein kinase BUB1 (Homo sapiens) (UniProt O43683); assay: Inhibition of wild-type human partial length BUB1 (Q724 to K1085 residues) expressed in HEK293 cells assessed as residual activity at 1000 nM after 30 mins by Kinomescan method relative to control; type: cell-based
[12] = tested on: Receptor-type tyrosine-protein kinase FLT3 (Homo sapiens), P36888 [D835Y]; assay: Inhibition of human partial length FLT3 D835Y mutant (Q580 to Y969 residues) expressed in Escherichia coli BL21 assessed as residual activity at 1000 nM after 30 mins by Kinomescan method relative to control; how it was run: as §3
[13] = biological target: Mast/stem cell growth factor receptor Kit (Homo sapiens) (UniProt P10721); assay: Inhibition of wild-type human partial length KIT (I571 to D952 residues) expressed in Escherichia coli BL21 assessed as residual activity at 1000 nM after 30 mins by Kinomescan method relative to control
[14] = biological target: Cyclin-dependent kinase 18 (Homo sapiens) (UniProt Q07002); assay: Inhibition of wild-type human full length PCTK3 (M3 to F474 residues) expressed in Escherichia coli BL21 assessed as residual activity at 1000 nM after 30 mins by Kinomescan method relative to control; how it was run: as §2
[15] = biological target: Tyrosine-protein kinase HCK (Homo sapiens) (UniProt P08631); assay: Inhibition of wild-type human full length HCK (M22 to P526 residues) expressed in Escherichia coli BL21 assessed as residual activity at 1000 nM after 30 mins by Kinomescan method relative to control; how it was run: as §2
[16] = tested on: Phosphatidylinositol 4,5-bisphosphate 3-kinase catalytic subunit alpha isoform (Homo sapiens), P42336 [H1047Y]; assay: Inhibition of human partial length PIK3CA H1047Y mutant (R108 to N1068 residues) expressed in HEK293 cells assessed as residual activity at 1000 nM after 30 mins by Kinomescan method relative to control; type: cell-based; how it was run: as §3
[17] = biological target: Cyclin-dependent kinase 8 (Homo sapiens) (UniProt P49336); assay: Inhibition of wild-type human partial length CDK8 (M1 to T360 residues) expressed in Escherichia coli BL21 assessed as residual activity at 1000 nM after 30 mins by Kinomescan method relative to control
[18] = biological target: Tyrosine-protein kinase JAK1 (Homo sapiens) (UniProt P23458); assay: Inhibition of wild-type human partial length JAK1 JH1 catalytic domain (V856 to K1154 residues) expressed in Escherichia coli BL21 assessed as residual activity at 1000 nM after 30 mins by Kinomescan method relative to control
[19] = biological target: Bone morphogenetic protein receptor type-1B (Homo sapiens) (UniProt O00238); assay: Inhibition of wild-type human partial length BMPR1B (D178 to L502 residues) expressed in HEK293 cells assessed as residual activity at 1000 nM after 30 mins by Kinomescan method relative to control; type: cell-based
[20] = tested on: Proto-oncogene tyrosine-protein kinase receptor Ret (Homo sapiens), P07949 [M918T]; assay: Inhibition of human partial length RET M918T mutant (E713 to D1014 residues) expressed in Escherichia coli BL21 assessed as residual activity at 1000 nM after 30 mins by Kinomescan method relative to control; how it was run: as §1
[21] = biological target: Fibroblast growth factor receptor 2 (Homo sapiens, UniProt P21802); assay: Inhibition of human recombinant cytoplasmic His-tagged FGFR2 (403 to 822 residues) expressed in baculovirus using Tyr-4 peptide after 1 hr by FRET-based Z'-Lyte assay

Structure (SMILES): COc1cc(OC)c(Cl)c(N2Cc3cnc(Nc4ccc(F)cc4)nc3N(C3CCN(C(=O)/C=C/CN(C)C)CC3)C2=O)c1Cl
- Activity [1]: 97%
- Activity [2]: 100%
- Activity [3]: 98%
- Activity [4]: 100%
- Activity [5]: 100%
- Activity [6]: 89%
- Activity [7]: 97%
- Activity [8]: 66%
- Activity [9]: 90%
- Activity [10]: 99%
- Activity [11]: 100%
- Activity [12]: 83%
- Activity [13]: 19%
- Activity [14]: 93%
- Activity [15]: 10%
- Activity [16]: 100%
- Activity [17]: 85%
- Activity [18]: 93%
- Activity [19]: 97%
- Activity [20]: 7.1%
- IC50 [21]: 1.45 nM
